Compounds with a hit are over-represented: about 4.7% of the library has one in this group of screens.
NR3A LBD binder = binders of NR3A ligand-binding domain, primary screen, biophysical, differential scanning fluorimetry, uHTS | Glutamate receptor ionotropic, NMDA 3A (GRIN3A) ligand-binding domain | Tm shift relative to glycine control, % at 25 µM | NR3A LBD differential scanning fluorimetry, Tm shift; 0% = protein alone, 100% = glycine-bound protein | 2.5% of 340,000 active;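 active = melting temperature shift of at least 10% of the positive control shift, at one fixed dose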
MT1-MMP act inh = blockers of MT1-MMP proenzyme processing, primary screen, HT1080 RFP-PRO-GFP cells, GFP/RFP fluorescence; AID 651647, 2012; GFP/RFP ratio fluorescence, overnight; percent of plate control window, DMSO zero; Matrix metalloproteinase-14 (Homo sapiens), P50281; 0.061% of 360,000 active; GFP/RFP ratio change, % at 20 µM;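 active = GFP/RFP ratio change of at least 30% with cell ATP level not reduced by more than half and red fluorescence within 50% of control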
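Compound: 20 µM single dose, 1% DMSO / System: HT1080 RFP-PRO-GFP cells / Controls: DMSO and RFP-L50D-GFP cell wells / Read-out basis: GFP/RFP fluorescence ratio / Schedule: overnight compound exposure at 37 °C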
ADAM10 inh = human ADAM10 inhibitors, primary screen, biochemical, QFRET, HTS; Disintegrin and metalloproteinase domain-containing protein 10 (Homo sapiens), O14672; recombinant ADAM10, EDANS/DABCYL FRET peptide cleavage, 3 h; inhibition, % at 7 µM; 0.62% of 370,000 active; AID 720582, 2013;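 active = inhibition above a per-campaign cutoff equal to the mean of compounds falling between control-based bounds plus 3 SD, cut at about 20% in these data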
MPTP block = mitochondrial permeability transition pore inhibitors, primary screen, biochemical, isolated mouse mitochondria, absorbance; Ca2+ swelling absorbance, 30 min; inhibition, % at 10 µM; 1.4% of 360,000 active;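 active = inhibition of 50% or more, scaled per plate between neutral and stimulator controls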
SKN-1 inh = suppressors of acrylamide-induced Pgst-4::GFP reporter in worms, primary screen, SKN-1 inhibitor project, whole organism, uHTS, GFP/RFP fluorescence ratio, strain VP596 | C. elegans VP596 Pgst-4::GFP/RFP ratio, 24 h | 0.49% of 360,000 active | inhibition, % at 21.8 µM;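 active = interference check ratio from 0.5 to 1.5 plus GFP to RFP signal ratio inhibition reaching or exceeding a fixed threshold, cut at about 30% in these data, passing the limit was not always enough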
ADAM17 inh = ADAM17 inhibitors, primary screen, biochemical, QFRET; 0.83% of 370,000 active; recombinant ADAM17, EDANS/DABCYL FRET peptide cleavage; inhibition, % at 6.95 µM; Disintegrin and metalloproteinase domain-containing protein 17 (Homo sapiens), P78536; AID 720648, 2013;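 active = inhibition above the mean of compounds lying between control limits plus 3 SD, set per campaign, cut at about 8.5% in these data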
Target sequence (P78536 215-824 limits assumed): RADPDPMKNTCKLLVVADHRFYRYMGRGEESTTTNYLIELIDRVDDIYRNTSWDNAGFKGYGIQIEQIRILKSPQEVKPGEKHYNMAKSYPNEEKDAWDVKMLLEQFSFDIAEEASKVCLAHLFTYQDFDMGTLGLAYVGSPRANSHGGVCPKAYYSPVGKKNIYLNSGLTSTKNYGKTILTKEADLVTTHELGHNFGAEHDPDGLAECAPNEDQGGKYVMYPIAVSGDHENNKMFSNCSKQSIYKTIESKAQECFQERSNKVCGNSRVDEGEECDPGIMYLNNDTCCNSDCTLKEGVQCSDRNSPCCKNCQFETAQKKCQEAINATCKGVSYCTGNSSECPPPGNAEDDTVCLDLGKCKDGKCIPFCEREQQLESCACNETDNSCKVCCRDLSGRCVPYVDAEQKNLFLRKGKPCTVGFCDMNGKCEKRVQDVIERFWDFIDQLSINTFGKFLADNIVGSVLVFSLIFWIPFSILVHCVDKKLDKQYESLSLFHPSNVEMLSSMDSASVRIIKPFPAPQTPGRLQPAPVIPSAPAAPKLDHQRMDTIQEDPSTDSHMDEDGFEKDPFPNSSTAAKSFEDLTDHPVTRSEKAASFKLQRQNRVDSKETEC
Of the large screens only hits and unclear results are named; the others gave an inactive call.

CC1=C(C(=O)OCC2CCCO2)C(c2cccc(C(F)(F)F)c2)C2=C(CC(c3ccco3)CC2=O)N1 (stereo not drawn)	none
Cc1cc2oc(=O)cc(-c3ccccc3)c2c(C)c1-c1ccc(N(C)C)cc1	none
CNC(=O)c1ccc(NC(=O)/C=C/c2cccc(F)c2)cc1	NR3A LBD binder 14
NS(=O)(=O)c1ccc(NC(=O)Nc2ccc(S(N)(=O)=O)cc2)cc1	none
COc1cc(N=c2ssnc2Cl)c(OC)cc1Cl	NR3A LBD binder 19
O=c1c2cc3c(cc2[nH]c(=S)n1CCN1CCOCC1)OCO3	none
CC(NC(=O)COC(=O)c1ccc([N+](=O)[O-])s1)c1ccccc1 (stereo not drawn)	none
Cc1cc(C)c(NC(=O)C2CCCO2)c(C)c1 (stereo not drawn)	none
COC(=O)c1sccc1NC(=O)c1cccc(Cl)c1	none
Cc1cccc(Nc2nc(-c3ccc(O)cc3O)cs2)n1	NR3A LBD binder 40
O=C(Cc1ccc(Cl)cc1)Nc1ccc(-c2nnc(-c3ccco3)o2)cc1	NR3A LBD binder 13
CCOc1ccc(OCC)c(S(=O)(=O)N2CCCCC2C)c1 (stereo not drawn)	none
O=C(COc1cccc(C(F)(F)F)c1)NNC(=O)Cc1ccc(S(=O)(=O)N2CCOCC2)s1	none
Cc1ccc(CN(CC(=O)NCCc2ccccc2)C(=O)c2csnn2)cc1	none
COc1ccc(NC(=S)N2CCN(Cc3ccccc3)CC2)c(OC)c1	none
S=C(NCCc1ccccc1)NCCc1ccccc1	NR3A LBD binder 26
Cc1ccc(S(=O)(=O)Nc2ccccc2N(C)S(=O)(=O)c2ccc(C)cc2)cc1	NR3A LBD binder 13
Cc1ccc(CSCC(=O)N2CCOCC2)cc1	SKN-1 inh 44
O=C(NCC1OCCc2ccccc21)c1ccc(NC(=O)c2ccccc2Cl)cc1 (stereo not drawn)	none
O=C(Cn1c(O)c(/C=C2\C=Nc3ccccc32)sc1=O)N1CCOCC1	none
COc1ccc(-c2nc(CS(=O)CC(=O)NC3CCCCCC3)c(C)o2)cc1 (stereo not drawn)	none
Oc1ccccc1-c1cc(-c2ccc3c(c2)OCCO3)n[nH]1	NR3A LBD binder 16
COc1cc(NC(=O)CCC(=O)OCCCC(F)(F)C(F)(F)F)nc(OC)n1	none
Cn1c(SCC(=O)NC2(C#N)CCCCC2)nnc1-c1cccnc1	NR3A LBD binder 17.4
Cc1ccc(NC(=O)COC(=O)c2ccc([N+](=O)[O-])o2)cc1S(=O)(=O)N1CCCCC1	none
O=[N+]([O-])c1cccc(/C=C/c2nc3ccc([N+](=O)[O-])cc3[nH]2)c1	NR3A LBD binder 16.0
S=C(NCc1ccccc1Cl)Nc1ccccc1Cl	none
Cc1ccc(/C=C(\C#N)c2nc3ccccc3[nH]2)s1	NR3A LBD binder 18.8
CCOc1ccc(CCN2C(=S)N([C@@H](CC(C)C)CN3CCCC3CN3C(=S)NC[C@@H]3Cc3ccc(O)cc3)C[C@@H]2Cc2ccc(O)cc2)cc1 (stereo partly drawn)	NR3A LBD binder 34.5
COc1ccc(CCNC(=O)C(=O)NCCC2CCCCN2S(=O)(=O)c2ccccc2)cc1 (stereo not drawn)	NR3A LBD binder 11
COc1cccc(Oc2coc3cc(OC(=O)N4CCOCC4)ccc3c2=O)c1	NR3A LBD binder 10
CC(C)(C)OC(=O)NCCCCCNC(=O)c1[nH]cnc1C(=O)N[C@@H](CCCCNC(=O)OC(C)(C)C)C(=O)OC(C)(C)C	none (no result: ADAM10 inh, ADAM17 inh)
CSc1ccccc1C(=O)C1CCCN(C(=O)c2csnn2)C1 (stereo not drawn)	none
N#Cc1ccc(-c2csc(NNC(=O)c3ccc(Br)cc3)n2)cc1	none
O=C(COc1ccc(S(=O)(=O)N2CCCC2)cc1Cl)NCc1ccccn1	none
CCOc1ccccc1C(=O)Nc1ccc(NC(=O)c2ccccc2)cc1	NR3A LBD binder 16.9
CCC(C)(C)n1nnnc1C(C(C)C)N(CCCO)Cc1cc2cc(C)ccc2[nH]c1=O (stereo not drawn)	SKN-1 inh 44
COc1ccc(-c2cc3ccccc3[nH]2)cc1	NR3A LBD binder 13.8
CCOc1ccc(N/C=C/C(=O)c2ccc(OC)cc2)c([N+](=O)[O-])c1	NR3A LBD binder 20
CC1=C/C(=N\NC(=O)c2cccs2)CC(C)(C)C1	none
C/C(CCc1ccc2c(c1)OCO2)=N\N=C(/N)SC1CC(=O)N(c2ccc(Cl)cc2)C1=O (stereo not drawn)	NR3A LBD binder 16
O=S(=O)(Nc1cc(S(=O)(=O)N2CCOCC2)ccc1NCC1CCCO1)c1ccccc1 (stereo not drawn)	none
CCOC(=O)C1CCN(C(=O)COC(=O)c2oc3ccccc3c2C)CC1	none
CC(C)CCn1nc(C(=O)Nc2nc3c(s2)CCCC3)c2ccccc2c1=O	none
Cc1nnc(N=c2ssnc2Cl)o1	NR3A LBD binder 21
O=C(CSCc1c(Cl)cccc1Cl)Nc1ccccc1-c1ccccc1	NR3A LBD binder 15
CC(C)Sc1nc(N)nc(-c2cccs2)c1C#N	SKN-1 inh 40
Cc1cc(S(=O)(=O)N2CCOCC2)ccc1OCC(=O)Nc1ccc(F)c(Cl)c1	NR3A LBD binder 44
CC(C)(C)NC(=O)CSCc1c(Cl)cccc1Cl	none
OC(CNCc1ccccc1)c1ccccc1 (stereo not drawn)	none
Nc1nc(Nc2ccccc2)nc(N2CCOCC2)c1[N+](=O)[O-]	none
Nc1nc(Nc2ccccc2F)nc(N2CCOCC2)c1[N+](=O)[O-]	NR3A LBD binder 15
COc1cc(/C=C(/C(=O)c2cccs2)c2nc3ccccc3[nH]2)ccc1O	none
O=CN1CCc2scc[n+]2-c2ccccc21	SKN-1 inh 36
O=C(CSc1nnnn1C1CCCCC1)Nc1cccc(NC(=O)c2ccco2)c1	SKN-1 inh 37
CCCc1cc(=O)[nH]c(Nc2ccc(O)cc2)n1	NR3A LBD binder 10
CCCC(C)C(=O)Nc1ccc(S(=O)(=O)Nc2nccc(C)n2)cc1 (stereo not drawn)	none
O=C(CSc1nnc(C2COc3ccccc3O2)o1)Nc1nccs1 (stereo not drawn)	none (no result: ADAM10 inh, ADAM17 inh)
